Screening results: PubChem BioAssay, several laboratories
MC4R barr agon: agonists of human melanocortin 4 receptor (MC4R) beta-arrestin; U2OS MC4R beta-arrestin complementation, luminescence; percent of melanotan II response, DMSO zero; activation, % at 8.9 µM; 360,000 tested, 0.98% active; AID 540308;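 active means activation above a per-plate cutoff, the mean activation of sample wells on that plate plus 3 SD, cut at about 8% in these data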
UPR CHOP act: apoptotic UPR (CHOP) activation. CHO-CHOP luciferase reporter, luminescence; percent of tunicamycin response over DMSO baseline. activation, % at 10 µM. 330,000 tested, 0.34% active;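 active means at 10 µM dose, activation of 40% or more, normalized to positive control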;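 further: 100% = tunicamycin at 10 µg/mL and 0% = DMSO alone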
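assay system = CHO CHOP reporter cells | amount = 500 CHO-CHOP cells per well | buffer or medium = F12 with 10% FBS | incubation = 16-18 h cell attachment, then 6 h compound exposure, 37 °C | detection = luminescence read with Steady-Glo | read-out = percent activation relative to tunicamycin control | controls = tunicamycin high control, DMSO low control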
UPR XBP1 act: activators of adaptive arm of unfolded protein response (XBP1). CHO-XBP1 luciferase reporter, IRE1-XBP1 UPR activation, luminescence; percent of tunicamycin response, DMSO as zero. 330,000 tested, 0.33% active. activation, % at 20 µM;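 active means versus positive control, 20 µM dose yields 30% or more activation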;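 further: 100% = tunicamycin at 10 µg/mL and 0% = DMSO only wells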
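incubation = overnight seeding at 37 °C, 6 h compound treatment at 37 °C | assay system = CHO-XBP1 cells stably carrying IRE1-XBP1-driven luciferase reporter | input = 1000 cells per well | detection = luciferase luminescence | dosing = single point, 20 µM final compound, 1% DMSO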
A1 inh: inhibitors of the anti-apoptotic protein A1, read as caspase activation; MEF A1-2A-BIM cells, Caspase-Glo 3/7 luminescence, 3 h; percent of clofoctol response, vehicle zero; caspase activation, % (concentration not given with the values); 330,000 tested, 0.066% active;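 active means over half of replicate activation scores above 10%, or exactly half above 10 with the replicate mean above 10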
MC4R antagonist: antagonists of human melanocortin 4 receptor (MC4R); MC4R-expressing cells, MTII-stimulated cAMP, LANCE TR-FRET; inhibition, % at 6.5 µM; 360,000 tested, 0.48% active;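 active means inhibition above its plate's cutoff, the mean of tested wells on that plate plus 3 SD, cut at about 29% in these data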;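 further: 0% = Melanotan II alone and 100% = Melanotan II plus saturating MCL0020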
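System – human MC4R-expressing U2OS cells · Also added – Melanotan II · Dosing – one concentration, 6.5 µM nominal · Timing – 30-min compound, 1-h challenge, 1-h detection, room temperature · Measured by – Eu-cAMP/anti-cAMP TR-FRET, emission 671 nm · Replicates – singlicate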
XBP1 UPR conf: confirmation of adaptive unfolded protein response (XBP1) activators; 1,000 tested, 63% active; activation, % at 20 µM; shares compounds with UPR XBP1 act; CHO-XBP1 IRE1-XBP1 luciferase reporter, luminescence;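 active means reporter signal at least 30% of the positive control's activation in two or more of four replicate wells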;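 further: plate controls were DMSO negative control for no effect and tunicamycin 10 µg/mL positive control for full effect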
MC4R barr ag: human MC4R beta-arrestin agonism confirmation; shares compounds with MC4R barr agon; U2OS MC4R beta-arrestin recruitment, luminescence; scaled DMSO 0%, Melanotan II 100%; activation, % at 8.9 µM; 2,400 tested, 31% active; AID 602192;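 active means mean activation across replicates above the hit cutoff set in the earlier primary screen, cut at about 8% in these data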
MOR-DOR barr ag: activates mu-delta opioid heterodimer, MC4R agonist counter-screen. shares compounds with MC4R barr agon. U2OS PathHunter beta-arrestin, beta-gal luminescence; percent of deltorphin B response, DMSO zero. activation, % at 9.2 µM. 2,400 tested, 5.8% active. AID 602194;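 active means mean activation across replicates exceeds the hit threshold derived in the earlier primary screen, cut at about 18% in these data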;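 further: 100% = deltorphin B at 0.9 µM final and 0% = DMSO alone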
Target sequence (P35372 whole entry, looked up): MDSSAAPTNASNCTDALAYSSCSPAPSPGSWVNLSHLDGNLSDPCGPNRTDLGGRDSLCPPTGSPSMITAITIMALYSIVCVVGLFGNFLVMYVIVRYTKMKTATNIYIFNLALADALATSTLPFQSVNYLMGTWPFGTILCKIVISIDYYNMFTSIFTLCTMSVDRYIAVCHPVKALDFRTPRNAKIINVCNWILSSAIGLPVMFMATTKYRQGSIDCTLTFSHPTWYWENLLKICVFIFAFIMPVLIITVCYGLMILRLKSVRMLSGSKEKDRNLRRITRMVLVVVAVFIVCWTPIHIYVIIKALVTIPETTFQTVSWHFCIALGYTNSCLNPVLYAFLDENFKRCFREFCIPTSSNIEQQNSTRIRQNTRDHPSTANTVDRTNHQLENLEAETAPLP
Target sequence (P41143 whole entry, looked up): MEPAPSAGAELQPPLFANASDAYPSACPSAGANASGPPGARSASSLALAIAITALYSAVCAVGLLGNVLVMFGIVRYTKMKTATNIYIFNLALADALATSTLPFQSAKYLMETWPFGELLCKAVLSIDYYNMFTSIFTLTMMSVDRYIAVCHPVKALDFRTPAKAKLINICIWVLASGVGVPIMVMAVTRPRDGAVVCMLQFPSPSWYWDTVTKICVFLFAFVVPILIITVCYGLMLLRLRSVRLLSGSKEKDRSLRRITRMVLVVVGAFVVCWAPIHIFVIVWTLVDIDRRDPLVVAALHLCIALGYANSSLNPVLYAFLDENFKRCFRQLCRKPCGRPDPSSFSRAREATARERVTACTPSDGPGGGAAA
Numbers without * were called inactive; . = no result given. Most compounds without a hit are left out; they make up all but 2% or so of the library.

SMILES	MC4R barr agon	UPR CHOP act	UPR XBP1 act	A1 inh	MC4R antagonist	XBP1 UPR conf	MC4R barr ag	MOR-DOR barr ag
c1ccc(-c2cc(-c3nnc4n3N=C(c3ccc5ccccc5c3)CS4)[nH]n2)cc1	31.6*	31.5	32.2*	-1.2	1.4	4.3	14.4*	4.7
O=C(NNC(=S)NC1CCCCC1)c1sc2ccccc2c1Cl	-1.9	0.7	-0.1	-0.7	3.2	.	.	.
NC(=O)CC(NC(=O)c1ccc(Br)cc1)c1ccc(NCc2ccc(F)cc2)c([N+](=O)[O-])c1 (centres undefined)	1.8	-1.6	-1.5	0.1	11.1	.	.	.
COc1ccccc1-c1cn[nH]c1-c1ccc(OCc2ccc([N+](=O)[O-])cc2)cc1O	15.3*	-0.9	41.8*	0.2	8.8	19.3	6.0	6.5
COc1ccc(C(C)=O)cc1COc1cc(C)c(Cl)c(C)c1	1.3	1.2	1.0	1.2	-7.9	.	.	.
COc1ccc2nc(C)cc(SCC(=O)N/N=C/c3cccc4ccccc34)c2c1	18.8*	26.6	79.8*	1.8	7.4	125.9*	6.7	4.7
Cc1cc(C)c(NC(=O)C2CCN(S(C)(=O)=O)CC2)c(C)c1	-0.7	.	.	.	12.3	.	.	.
COc1ccccc1Nc1nnc(SCC(=O)NC(=O)Nc2ccc3c(c2)OCCO3)s1	17.4*	-0.7	52.1*	-0.6	5.4	48.8*	-0.8	3.2
CCCCCCCCCCOC(=O)Cn1c(COc2ccccc2OC)[n+](C)c2ccccc21	19.1*	11.1	76.8*	-0.6	-11.3	52.2*	16.0*	29.2*
O=C(Nc1ccc(F)c(Cl)c1)Nc1nnc([C@H]2C[C@H](O)[C@@H](CO)O2)s1	-2.4	.	.	.	5.5	.	.	.
CC(OC(=O)C1=COCCO1)C(=O)NC1CCCCC1 (centres undefined)	0.3	.	.	.	2.4	.	.	.
COc1cc2nc(SCC(=O)NCc3ccco3)n(Cc3ccc(Cl)cc3)c(=O)c2cc1OC	13.1*	17.7	34.6*	-0.8	-2.3	0.9	-1.8	11.3
COc1ccc(C)cc1NCc1cc(=O)oc2cc(-c3ccccc3)c(O)cc12	13.0*	0.8	52.8*	-2.9	7.2	9.7	1.6	4.0
O=c1cc2c(c(-c3ccccc3)n1Cc1ccccc1)[C@@H](CCO)NC2	-2.1	.	.	.	-6.9	.	.	.
C[C@H](CO)N1C[C@H](C)[C@H](CN(C)S(C)(=O)=O)OCc2cnnn2CCCC1=O	0.1	.	.	.	8.3	.	.	.
COc1ccc(/C=C(/C(=O)c2cccs2)N2C=CC=CC2=C(C#N)C#N)cc1	-2.9	.	.	.	7.7	.	.	.
CC1=CC(C)(C)n2c(O)c(N=NC(N)=S)c3cc(C)cc1c32	15.5*	22.2	31.1*	0.4	-1.7	2.8	13.7*	4.7
Cc1c(CCOC(=O)C23CC4(C)CC(C)(CC(C)(C4)C2)C3)sc[n+]1CC(=O)c1ccccc1	17.4*	-1.2	39.5*	0.7	-2.4	64.8*	16.3*	17.9
C=CCc1cccc2cc(C(=O)N3CCOCC3)c(=O)oc12	0.1	0.3	-1.6	-0.8	-1.3	.	.	.
CC(C)c1nnc(NC(=O)CCS(=O)(=O)Cc2ccccc2)s1	1.0	-0.3	-3.0	0.0	-7.2	.	.	.
Clc1ccc2c(c1)C(N1CCNCC1)Cc1ccccc1S2 (centres undefined)	10.3*	5.3	62.9*	0.2	-7.3	72.5*	18.6*	22.7*
CC(=O)Nc1ccc(S(=O)(=O)N(CC(=O)NCC2CCCO2)Cc2ccccc2Cl)cc1 (centres undefined)	1.4	.	.	.	12.7	.	.	.
Cc1cn([C@H]2C[C@H](O)[C@@H](CNC(=O)[C@@H]3CCCN3Cc3ccccc3)O2)c(=O)[nH]c1=O	-0.7	.	.	.	11.2	.	.	.
CCOc1ccc(NC(=S)NC(=O)/C=C/c2ccc(C)cc2)c([N+](=O)[O-])c1	38.0*	34.5	213.0*	17.4*	-17.8	143.8*	16.8*	6.0
COc1ccc(CCNC(=O)/C(C#N)=C2\N=C(NC(=O)c3ccco3)c3ccccc32)cc1	14.2*	10.7	33.0*	-0.1	4.3	24.1	-0.6	2.4
SMILES	MC4R barr agon	UPR CHOP act	UPR XBP1 act	A1 inh	MC4R antagonist	XBP1 UPR conf	MC4R barr ag	MOR-DOR barr ag
O=C(NCCc1ccc(Cl)cc1)c1cc(-c2ccncc2)nc2ccccc12	3.3	2.5	-2.5	0.4	3.0	.	.	.
O=C(CSc1nc(-c2ccccc2)cc(C(F)(F)F)n1)NCc1cccs1	.	-1.1	1.8	1.2	.	.	.	.
CCOC(=O)CC(=O)CSc1nc(-c2ccc3c(c2)OCO3)cc(C(F)(F)F)c1C#N	25.5*	-2.1	37.6*	-8.0	28.2	11.2	8.9*	5.0
S=c1[nH]c2ccccc2n2cccc12	-0.7	2.6	2.4	-0.4	13.6	.	.	.
FC(F)(F)c1nnc2c(Sc3ccccc3)nc3ccccc3n12	-3.7	0.9	5.4	-0.2	20.7	.	.	.
CCOC(=O)c1c(-c2ccc(C)o2)csc1NC(=O)COC(=O)c1ccc(NC(N)=O)cc1	23.7*	8.9	33.3*	-0.4	25.7	54.9*	6.1	3.1
Cc1c(C(=O)N2CCCC(C)(C(=O)NS(=O)(=O)C3CC3)C2)oc2ccccc12 (centres undefined)	2.3	.	.	.	-3.7	.	.	.
CCOC(=O)C(C(=O)OCC)C1OC(=O)c2cc3c(cc21)C(=O)OC3C(C(=O)OCC)C(=O)OCC (centres undefined)	-0.7	2.1	-1.8	1.0	4.6	.	.	.
O=C(Nc1ccc2c(c1)OCO2)c1cc(-c2ccc(O)cc2)on1	10.5*	4.8	35.6*	-3.3	-5.3	10.5	3.7	6.9
Cc1cc(C)c(/C=N/NC(=O)c2nnn(-c3nonc3N)c2CN2CCC(C)CC2)c(C)c1	17.4*	1.7	31.5*	-0.2	15.3	5.9	15.5*	4.8
Cc1ccc(-c2nn(CC(=O)NCc3cc(-c4nn(C)c(=O)c5ccccc45)ccc3C)c(=O)c3ccccc23)cc1	15.5*	11.6	81.1*	-0.3	3.9	61.0*	25.1*	5.7
CCCOC(=O)c1cccc(Nc2nc(-c3cccnc3)nc3ccccc23)c1	26.2*	4.6	31.9*	0.1	20.6	58.0*	16.9*	11.4
